Measurements as given in ChEMBL document CHEMBL1147968, “Novel lbeta-methylcarbapenems having cyclic sulfonamide moieties: synthesis and evaluation of in vitro antibacterial activity” (2007).
In brackets after ≈: the same amount, converted by molar mass.

Experiments:
Pseudomonas aeruginosa [1] = test: Antibacterial activity against Pseudomonas aeruginosa 5455 after 18 to 24 hrs by agar dilution method; type: functional
Procedure, shortened: (§1)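 MICs were determined by agar dilution on test agar. An overnight tryptosoy broth culture was diluted in the same broth to about 10⁶ cells/mL and spotted with an inoculating device onto agar containing serial twofold dilutions of compound. Plates were incubated at 37 °C for 18–20 h, and the MIC was the lowest concentration with no visible growth.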

[2] = Antibacterial activity against Salmonella oranienburg after 18 to 24 hrs by agar dilution method; type: functional, Salmonella enterica subsp. enterica serovar Oranienburg; conditions: Salmonella enterica; procedure, shortened: as §1
Klebsiella pneumoniae [3] = test: Antibacterial activity against Klebsiella pneumoniae 477 after 18 to 24 hrs by agar dilution method; type: functional; procedure, shortened: as §1
Pseudomonas aeruginosa [4] = test: Antibacterial activity against Pseudomonas aeruginosa 880/2 after 18 to 24 hrs by agar dilution method; type: functional; procedure, shortened: as §1
Citrobacter freundii = test: Antibacterial activity against Citrobacter freundii 323 after 18 to 24 hrs by agar dilution method; type: functional; procedure, shortened: as §1
Enterobacter cloacae [5] = test: Antibacterial activity against Enterobacter cloacae 417 after 18 to 24 hrs by agar dilution method; type: functional; procedure, shortened: as §1
Burkholderia cepacia = test: Antibacterial activity against Pseudomonas cepacia after 18 to 24 hrs by agar dilution method; type: functional; procedure, shortened: as §1
Priestia megaterium = test: Antibacterial activity against Bacillus megaterium after 18 to 24 hrs by agar dilution method; type: functional; procedure, shortened: as §1
Pseudomonas aeruginosa [6] = test: Antibacterial activity against Pseudomonas aeruginosa 9027 after 18 to 24 hrs by agar dilution method; type: functional; procedure, shortened: as §1
Escherichia coli [7] = test: Antibacterial activity against Escherichia coli 04 after 18 to 24 hrs by agar dilution method; type: functional; procedure, shortened: as §1
Staphylococcus aureus [8] = test: Antibacterial activity against Staphylococcus aureus 209P after 18 to 24 hrs by agar dilution method; type: functional; procedure, shortened: as §1
Streptococcus agalactiae = test: Antibacterial activity against Streptococcus agalactiae 32 after 18 to 24 hrs by agar dilution method; type: functional; procedure, shortened: as §1
Salmonella paratyphi = test: Antibacterial activity against Salmonella paratyphi A after 18 to 24 hrs by agar dilution method; type: functional, Salmonella enterica subsp. enterica serovar Paratyphi A; conditions: Salmonella enterica
Procedure, shortened: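 Agar dilution on test agar with serial twofold dilutions of compound. Overnight tryptosoy broth cultures diluted in the same broth to about 10⁶ cells/mL, then applied with an inoculating device. Plates incubated at 37 °C for 18–20 h.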

Staphylococcus aureus [9] = test: Antibacterial activity against Staphylococcus aureus 503 after 18 to 24 hrs by agar dilution method; type: functional; procedure, shortened: as §1
Providencia rettgeri = test: Antibacterial activity against Proteus rettgeri 937 after 18 to 24 hrs by agar dilution method; type: functional; procedure, shortened: as §1
Enterobacter cloacae [10] = test: Antibacterial activity against Enterobacter cloacae 34 after 18 to 24 hrs by agar dilution method; type: functional; procedure, shortened: as §1
Serratia marcescens [11] = test: Antibacterial activity against Serratia marcescens 14273 after 18 to 24 hrs by agar dilution method; type: functional; procedure, shortened: as §1
Staphylococcus aureus [12] = test: Antibacterial activity against Staphylococcus aureus 1218 after 18 to 24 hrs by agar dilution method; type: functional; procedure, shortened: as §1
Enterobacter cloacae [13] = test: Antibacterial activity against Enterobacter cloacae after 18 to 24 hrs by agar dilution method; type: functional; procedure, shortened: as §1
Trueperella pyogenes = test: Antibacterial activity against Corynebacterium pyogenes after 18 to 24 hrs by agar dilution method; type: functional; procedure, shortened: as §1
Serratia marcescens [14] = test: Antibacterial activity against Serratia marcescens 370 after 18 to 24 hrs by agar dilution method; type: functional; procedure, shortened: as §1
Streptococcus pyogenes = test: Antibacterial activity against Streptococcus pyogenes 9889 after 18 to 24 hrs by agar dilution method; type: functional
Procedure, shortened: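 Agar dilution on test agar holding serial twofold dilutions of compound. Overnight tryptosoy broth cultures were diluted in the same broth to about 10⁶ cells/mL and spotted with an inoculating device. Plates were incubated at 37 °C for 18–20 h.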

Acinetobacter baumannii = test: Antibacterial activity against Acinetobacter baumannii 2289 after 18 to 24 hrs by agar dilution method; type: functional; procedure, shortened: as §1
Enterococcus faecium = test: Antibacterial activity against Streptococcus faecium 77A after 18 to 24 hrs by agar dilution method; type: functional; procedure, shortened: as §1
Micrococcus luteus = test: Antibacterial activity against Micrococcus luteus ATCC 9341 after 18 to 24 hrs by agar dilution method; type: functional; procedure, shortened: as §1
Klebsiella pneumoniae [15] = test: Antibacterial activity against Klebsiella pneumoniae 523 after 18 to 24 hrs by agar dilution method; type: functional; procedure, shortened: as §1
Escherichia coli [16] = test: Antibacterial activity against Escherichia coli 0114 after 18 to 24 hrs by agar dilution method; type: functional; procedure, shortened: as §1

Molecule `C[C@@H](O)[C@H]1C(=O)N2C(C(=O)O)=C(SCCNC=N)C[C@H]12` [IMIPENEM ANHYDROUS] has an MIC (Pseudomonas aeruginosa [1]) of 3.12 µg/mL (≈ 10.4 µM), an MIC [2] of 0.4 µg/mL (≈ 1.34 µM) and an MIC (Klebsiella pneumoniae [3]) of 0.2 µg/mL (≈ 0.668 µM). It also gave an MIC (Pseudomonas aeruginosa [4]) of 0.8 µg/mL (≈ 2.67 µM), an MIC (Citrobacter freundii) of 0.391 µg/mL (≈ 1.31 µM) and an MIC (Enterobacter cloacae [5]) of 0.1 µg/mL (≈ 0.334 µM). For the same molecule, the MIC (Burkholderia cepacia) was 0.8 µg/mL (≈ 2.67 µM), the MIC (Priestia megaterium) was 0.03 µg/mL (≈ 0.1 µM) and the MIC (Pseudomonas aeruginosa [6]) was 0.8 µg/mL (≈ 2.67 µM). The MIC (Escherichia coli [7]) was 0.195 µg/mL (≈ 0.651 µM), the MIC (Staphylococcus aureus [8]) was 0.01 µg/mL (≈ 0.0334 µM) and the MIC (Streptococcus agalactiae) was 0.01 µg/mL (≈ 0.0334 µM). The MIC (Salmonella paratyphi) was 0.1 µg/mL (≈ 0.334 µM), the MIC (Staphylococcus aureus [9]) was less than 0.01 µg/mL and the MIC (Providencia rettgeri) was 0.2 µg/mL (≈ 0.668 µM). The MIC (Enterobacter cloacae [10]) was 0.781 µg/mL (≈ 2.61 µM), the MIC (Serratia marcescens [11]) was 0.8 µg/mL (≈ 2.67 µM) and the MIC (Staphylococcus aureus [12]) was 1.56 µg/mL (≈ 5.21 µM). It also gave an MIC (Enterobacter cloacae [13]) of 0.1 µg/mL (≈ 0.334 µM), an MIC (Trueperella pyogenes) of 0.01 µg/mL (≈ 0.0334 µM) and an MIC (Serratia marcescens [14]) of 0.2 µg/mL (≈ 0.668 µM). It also gave an MIC (Streptococcus pyogenes) of less than 0.01 µg/mL, an MIC (Acinetobacter baumannii) of 12.5 µg/mL (≈ 41.8 µM) and an MIC (Enterococcus faecium) of less than 0.01 µg/mL. The MIC (Micrococcus luteus) was 0.01 µg/mL (≈ 0.0334 µM), the MIC (Klebsiella pneumoniae [15]) was 0.781 µg/mL (≈ 2.61 µM) and the MIC (Escherichia coli [16]) was 0.1 µg/mL (≈ 0.334 µM).
